# ChEMBL document CHEMBL1157888, “New 5-HT(1A) receptor ligands containing a N'-cyanoisonicotinamidine nucleus: synthesis and in vitro pharmacological evaluation” (Bioorg Med Chem Lett, 2010)
# Molecular target: T1, Adrenergic receptor alpha-2 (Rattus norvegicus, UniProt P22086+P19328+P22909)
# T1 sequence (P22086 whole entry): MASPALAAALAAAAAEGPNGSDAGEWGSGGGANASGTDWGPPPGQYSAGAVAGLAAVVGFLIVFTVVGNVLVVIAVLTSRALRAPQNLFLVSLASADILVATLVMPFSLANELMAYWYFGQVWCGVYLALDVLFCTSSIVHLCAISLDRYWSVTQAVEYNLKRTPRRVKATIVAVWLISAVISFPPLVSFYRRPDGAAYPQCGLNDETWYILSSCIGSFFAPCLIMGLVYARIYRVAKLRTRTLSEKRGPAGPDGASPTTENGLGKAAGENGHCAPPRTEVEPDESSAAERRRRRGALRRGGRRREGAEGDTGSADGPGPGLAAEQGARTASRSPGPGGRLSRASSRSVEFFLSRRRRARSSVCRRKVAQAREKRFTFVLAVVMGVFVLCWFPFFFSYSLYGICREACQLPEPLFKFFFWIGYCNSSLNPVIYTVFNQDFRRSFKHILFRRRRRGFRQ
# T1 sequence (P19328 whole entry): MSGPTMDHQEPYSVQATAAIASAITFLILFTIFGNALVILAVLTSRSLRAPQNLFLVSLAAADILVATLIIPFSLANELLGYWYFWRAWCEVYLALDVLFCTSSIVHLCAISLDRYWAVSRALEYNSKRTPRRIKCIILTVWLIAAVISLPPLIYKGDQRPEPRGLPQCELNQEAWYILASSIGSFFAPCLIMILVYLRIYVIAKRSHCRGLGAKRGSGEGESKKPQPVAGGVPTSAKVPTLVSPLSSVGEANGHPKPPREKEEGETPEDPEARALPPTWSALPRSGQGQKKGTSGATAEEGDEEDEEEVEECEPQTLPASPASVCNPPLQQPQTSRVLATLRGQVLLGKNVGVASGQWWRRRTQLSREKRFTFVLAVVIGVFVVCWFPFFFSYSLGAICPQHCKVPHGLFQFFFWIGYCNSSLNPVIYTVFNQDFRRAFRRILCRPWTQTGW
# T1 sequence (P22909 whole entry): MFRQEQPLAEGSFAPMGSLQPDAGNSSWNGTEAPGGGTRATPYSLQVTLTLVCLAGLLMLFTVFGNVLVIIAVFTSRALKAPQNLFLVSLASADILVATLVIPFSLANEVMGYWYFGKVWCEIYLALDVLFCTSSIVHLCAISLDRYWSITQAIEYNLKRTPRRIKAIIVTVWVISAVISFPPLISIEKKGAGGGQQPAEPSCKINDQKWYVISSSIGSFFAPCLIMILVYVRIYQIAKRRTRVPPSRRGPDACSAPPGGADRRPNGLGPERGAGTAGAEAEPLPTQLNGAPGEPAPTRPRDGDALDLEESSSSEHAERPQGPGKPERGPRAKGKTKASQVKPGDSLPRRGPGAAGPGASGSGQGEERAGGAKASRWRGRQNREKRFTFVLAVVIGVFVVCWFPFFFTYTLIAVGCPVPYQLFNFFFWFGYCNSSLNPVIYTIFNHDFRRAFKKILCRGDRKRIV
# Test: Displacement of [3H]yohimbine from alpha 2 adrenergic receptor in rat brain cortex after 30 mins by liquid scintillation counting
# Format: tissue-based
# Conditions: not given; call rule not given here
# Method in brief: (§1)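 Radioligand competition binding. Compounds were dissolved in ethanol or in 5% DMSO, and blank runs checked 5% DMSO for interference with binding. Six test-compound concentrations, each in triplicate, gave IC50 values by curve fitting. Ki was calculated by Cheng–Prusoff, Ki = IC50/(1 + S/KD), where S is the hot-ligand concentration and KD came from Scatchard analysis for each labeled ligand.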
row,Ki,Compound
1,> 10000 nM,N#C/N=C(\NCCCN1CCN(c2cccc(Cl)c2)CC1)c1ccncc1
2,> 10000 nM,N#C/N=C(\NCCCN1CCN(c2ccccn2)CC1)c1ccncc1
3,516 nM,CCOc1ccccc1N1CCN(CCCN/C(=N\C#N)c2ccncc2)CC1
4,2570 nM,COc1ccccc1N1CCN(CCCN/C(=N\C#N)c2ccncc2)CC1

# Molecular target: T2, 5-hydroxytryptamine receptor 1A (Rattus norvegicus, UniProt P19327)
# T2 sequence (P19327 whole entry): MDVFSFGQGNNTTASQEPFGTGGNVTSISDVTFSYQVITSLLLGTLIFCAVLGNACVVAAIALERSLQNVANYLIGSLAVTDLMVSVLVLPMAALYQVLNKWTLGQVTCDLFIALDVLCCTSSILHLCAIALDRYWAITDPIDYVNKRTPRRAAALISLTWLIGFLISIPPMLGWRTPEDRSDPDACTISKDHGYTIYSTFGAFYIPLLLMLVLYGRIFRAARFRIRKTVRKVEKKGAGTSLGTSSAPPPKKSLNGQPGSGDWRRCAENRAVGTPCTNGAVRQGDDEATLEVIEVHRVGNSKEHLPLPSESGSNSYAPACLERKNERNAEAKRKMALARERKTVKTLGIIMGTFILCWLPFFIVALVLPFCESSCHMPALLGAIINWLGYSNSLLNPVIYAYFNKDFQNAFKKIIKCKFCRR
# Test: Displacement of [3H]-8-OH-DPAT from 5-HT1A receptor in Sprague-Dawley rat brain cortex after 30 mins liquid scintillation spectrometer
# Format: tissue-based, Cerebral cortex
# Conditions: not given
# Method in brief: as §1
row,Ki,Compound
1,Not Active,C=CCN1CCN(CCCN/C(=N\C#N)c2ccncc2)CC1
2,Not Active,COCCN1CCN(CCCN/C(=N\C#N)c2ccncc2)CC1
3,Not Active,N#C/N=C(\NCCCN1CCN(c2ccccc2C#N)CC1)c1ccncc1

# Same assay, conditions: read-out: Ki
row,Ki,Compound
1,6.17 nM,N#C/N=C(\NCCCN1CCN(c2cccc(Cl)c2)CC1)c1ccncc1
2,0.038 nM,N#C/N=C(\NCCCN1CCN(c2ccccn2)CC1)c1ccncc1
3,21.3 nM,CCOc1ccccc1N1CCN(CCCN/C(=N\C#N)c2ccncc2)CC1
4,1.47 nM,COc1ccccc1N1CCN(CCCN/C(=N\C#N)c2ccncc2)CC1

# Molecular target: D(2) dopamine receptor (Rattus norvegicus, UniProt P61169)
# Test: Displacement of [3H]spiperone from dopamine D2 receptor in rat striatum after 15 mins by liquid scintillation counting
# Conditions: not given
# Method in brief: as §1
# Chain of D(2) dopamine receptor (P61169 whole entry): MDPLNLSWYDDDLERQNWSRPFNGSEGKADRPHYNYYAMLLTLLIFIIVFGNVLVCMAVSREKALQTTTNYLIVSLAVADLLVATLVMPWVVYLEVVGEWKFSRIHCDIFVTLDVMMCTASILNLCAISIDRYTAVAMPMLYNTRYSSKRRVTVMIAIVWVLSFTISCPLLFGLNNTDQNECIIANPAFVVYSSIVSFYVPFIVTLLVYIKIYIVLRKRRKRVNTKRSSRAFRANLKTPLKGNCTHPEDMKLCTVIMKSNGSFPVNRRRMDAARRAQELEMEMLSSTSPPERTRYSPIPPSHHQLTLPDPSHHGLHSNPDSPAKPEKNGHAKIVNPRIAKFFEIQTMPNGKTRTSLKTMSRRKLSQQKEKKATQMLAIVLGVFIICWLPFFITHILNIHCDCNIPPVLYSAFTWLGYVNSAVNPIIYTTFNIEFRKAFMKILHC
row,Ki,Compound
1,> 10000 nM,N#C/N=C(\NCCCN1CCN(c2cccc(Cl)c2)CC1)c1ccncc1
2,> 10000 nM,N#C/N=C(\NCCCN1CCN(c2ccccn2)CC1)c1ccncc1
3,> 10000 nM,CCOc1ccccc1N1CCN(CCCN/C(=N\C#N)c2ccncc2)CC1
4,> 10000 nM,COc1ccccc1N1CCN(CCCN/C(=N\C#N)c2ccncc2)CC1

# Molecular target: 5-hydroxytryptamine receptor 2A (Rattus norvegicus, UniProt P14842)
# Test: Displacement of [3H]ketanserin hydrochloride from 5-HT2A receptor in Sprague-Dawley rat brain cortex after 15 mins
# Conditions: not given
# Method in brief: as §1
# Chain of 5-hydroxytryptamine receptor 2A (P14842 whole entry): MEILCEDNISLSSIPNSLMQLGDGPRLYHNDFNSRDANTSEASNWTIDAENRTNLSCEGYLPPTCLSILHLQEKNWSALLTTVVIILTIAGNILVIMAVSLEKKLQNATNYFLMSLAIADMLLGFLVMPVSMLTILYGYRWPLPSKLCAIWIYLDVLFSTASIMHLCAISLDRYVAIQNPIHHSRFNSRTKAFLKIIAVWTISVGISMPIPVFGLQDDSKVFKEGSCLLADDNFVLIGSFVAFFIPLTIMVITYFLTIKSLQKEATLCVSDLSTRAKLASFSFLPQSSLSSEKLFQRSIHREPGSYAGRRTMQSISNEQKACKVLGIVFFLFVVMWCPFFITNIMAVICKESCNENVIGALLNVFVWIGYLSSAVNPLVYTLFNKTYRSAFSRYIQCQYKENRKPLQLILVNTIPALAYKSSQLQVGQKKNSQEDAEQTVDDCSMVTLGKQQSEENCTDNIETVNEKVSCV
row,Ki,Compound
1,Not Active,C=CCN1CCN(CCCN/C(=N\C#N)c2ccncc2)CC1
2,Not Active,N#C/N=C(\NCCCN1CCN(c2ccccn2)CC1)c1ccncc1

# Same assay, conditions: read-out: Ki
row,Ki,Compound
1,> 10000 nM,COCCN1CCN(CCCN/C(=N\C#N)c2ccncc2)CC1
2,> 10000 nM,N#C/N=C(\NCCCN1CCN(c2cccc(Cl)c2)CC1)c1ccncc1
3,1900 nM,CCOc1ccccc1N1CCN(CCCN/C(=N\C#N)c2ccncc2)CC1
4,> 10000 nM,N#C/N=C(\NCCCN1CCN(c2ccccc2C#N)CC1)c1ccncc1
5,> 10000 nM,COc1ccccc1N1CCN(CCCN/C(=N\C#N)c2ccncc2)CC1

# Molecular target: T3, 5-hydroxytryptamine receptor 2C (Rattus norvegicus, UniProt P08909)
# T3 sequence (P08909 whole entry): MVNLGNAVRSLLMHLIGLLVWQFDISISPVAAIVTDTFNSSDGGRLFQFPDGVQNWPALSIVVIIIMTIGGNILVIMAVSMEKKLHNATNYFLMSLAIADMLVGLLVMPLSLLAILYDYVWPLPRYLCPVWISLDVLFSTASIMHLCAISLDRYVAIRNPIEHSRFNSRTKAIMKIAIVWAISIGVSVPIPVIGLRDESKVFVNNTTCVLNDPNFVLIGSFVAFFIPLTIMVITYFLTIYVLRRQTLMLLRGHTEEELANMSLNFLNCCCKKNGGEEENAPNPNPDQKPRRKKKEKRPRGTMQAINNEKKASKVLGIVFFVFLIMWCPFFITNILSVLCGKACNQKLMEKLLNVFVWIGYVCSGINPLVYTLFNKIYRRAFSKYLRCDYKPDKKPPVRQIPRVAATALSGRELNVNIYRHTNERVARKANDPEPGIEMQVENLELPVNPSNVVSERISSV
# Test: Displacement of [3H]mesulergine from 5-HT2C receptor in Sprague-Dawley rat brain cortex after 15 mins
# Conditions: not given
# Method in brief: as §1
row,Compound,Ki
1,C=CCN1CCN(CCCN/C(=N\C#N)c2ccncc2)CC1,Not Active
2,N#C/N=C(\NCCCN1CCN(c2ccccn2)CC1)c1ccncc1,Not Active
3,N#C/N=C(\NCCCN1CCN(c2ccccc2C#N)CC1)c1ccncc1,Not Active

# The next lines start with the values.
row,Ki,Compound
1,Not Active,COCCN1CCN(CCCN/C(=N\C#N)c2ccncc2)CC1
2,Not Active,N#C/N=C(\NCCCN1CCN(c2cccc(Cl)c2)CC1)c1ccncc1
3,Not Active,COc1ccccc1N1CCN(CCCN/C(=N\C#N)c2ccncc2)CC1

# Same assay, conditions: read-out: Ki
row,Ki,Compound
1,11.5 nM,CCOc1ccccc1N1CCN(CCCN/C(=N\C#N)c2ccncc2)CC1

# Molecular target: T4, Adrenergic receptor alpha-1 (Rattus norvegicus, UniProt P15823+P23944+P43140)
# T4 sequence (P15823 whole entry): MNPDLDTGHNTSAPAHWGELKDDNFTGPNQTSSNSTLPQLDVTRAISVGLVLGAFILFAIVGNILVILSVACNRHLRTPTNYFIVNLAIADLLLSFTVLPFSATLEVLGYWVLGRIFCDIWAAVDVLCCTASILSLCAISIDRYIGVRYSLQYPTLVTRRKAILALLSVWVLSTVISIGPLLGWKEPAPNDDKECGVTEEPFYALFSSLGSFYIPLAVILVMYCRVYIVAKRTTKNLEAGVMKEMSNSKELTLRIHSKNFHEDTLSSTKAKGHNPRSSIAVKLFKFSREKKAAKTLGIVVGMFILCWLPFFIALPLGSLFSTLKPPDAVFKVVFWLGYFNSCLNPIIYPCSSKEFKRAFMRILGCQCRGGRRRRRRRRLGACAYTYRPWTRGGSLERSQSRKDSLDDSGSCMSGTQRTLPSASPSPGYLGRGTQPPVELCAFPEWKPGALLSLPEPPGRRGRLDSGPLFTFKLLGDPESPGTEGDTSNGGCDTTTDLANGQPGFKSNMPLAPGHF
# T4 sequence (P23944 whole entry): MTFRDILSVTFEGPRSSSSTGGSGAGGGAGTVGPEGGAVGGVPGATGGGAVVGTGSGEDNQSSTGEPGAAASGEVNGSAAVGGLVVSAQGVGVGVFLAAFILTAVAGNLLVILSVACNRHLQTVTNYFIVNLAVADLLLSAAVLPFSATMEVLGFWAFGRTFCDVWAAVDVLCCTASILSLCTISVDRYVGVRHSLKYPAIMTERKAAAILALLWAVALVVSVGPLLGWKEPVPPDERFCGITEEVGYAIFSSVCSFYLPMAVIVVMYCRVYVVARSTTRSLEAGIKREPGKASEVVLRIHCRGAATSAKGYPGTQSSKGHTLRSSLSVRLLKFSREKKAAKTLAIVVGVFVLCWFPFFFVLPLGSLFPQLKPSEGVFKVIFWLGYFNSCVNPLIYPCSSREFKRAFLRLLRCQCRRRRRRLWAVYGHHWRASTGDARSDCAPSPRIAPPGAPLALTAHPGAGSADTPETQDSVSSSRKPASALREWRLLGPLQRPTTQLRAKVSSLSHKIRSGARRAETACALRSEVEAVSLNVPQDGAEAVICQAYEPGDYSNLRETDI
# T4 sequence (P43140 whole entry): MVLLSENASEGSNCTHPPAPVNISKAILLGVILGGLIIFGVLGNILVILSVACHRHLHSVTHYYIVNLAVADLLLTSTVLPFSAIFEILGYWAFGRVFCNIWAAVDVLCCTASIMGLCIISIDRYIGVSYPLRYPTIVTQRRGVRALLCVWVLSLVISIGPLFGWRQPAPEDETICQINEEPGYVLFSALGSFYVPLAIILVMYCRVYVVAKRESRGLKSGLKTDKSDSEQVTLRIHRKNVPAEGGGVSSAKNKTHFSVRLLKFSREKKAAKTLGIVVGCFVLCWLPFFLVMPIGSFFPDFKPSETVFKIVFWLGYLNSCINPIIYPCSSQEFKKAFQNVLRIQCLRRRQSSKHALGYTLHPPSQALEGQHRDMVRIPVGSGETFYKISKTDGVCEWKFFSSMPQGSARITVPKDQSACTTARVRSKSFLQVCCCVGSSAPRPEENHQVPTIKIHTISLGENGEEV
# Test: Displacement of [3H]prazosin from alpha1 adrenergic receptor in rat striatum after 30 mins by liquid scintillation counting
# Conditions: in the assay text read “rat brain cortex” for “rat striatum”
# Method in brief: as §1
row,Ki,Compound
1,912 nM,N#C/N=C(\NCCCN1CCN(c2cccc(Cl)c2)CC1)c1ccncc1
2,> 10000 nM,N#C/N=C(\NCCCN1CCN(c2ccccn2)CC1)c1ccncc1
3,190 nM,CCOc1ccccc1N1CCN(CCCN/C(=N\C#N)c2ccncc2)CC1
4,> 10000 nM,COc1ccccc1N1CCN(CCCN/C(=N\C#N)c2ccncc2)CC1

# Molecular target: D(1A) dopamine receptor (Rattus norvegicus, UniProt P18901)
# Test: Displacement of [3H]SCH-23390 from dopamine D1 receptor in rat striatum after 15 mins by liquid scintillation counting
# Conditions: not given
# Method in brief: as §1
# Chain of D(1A) dopamine receptor (P18901 whole entry): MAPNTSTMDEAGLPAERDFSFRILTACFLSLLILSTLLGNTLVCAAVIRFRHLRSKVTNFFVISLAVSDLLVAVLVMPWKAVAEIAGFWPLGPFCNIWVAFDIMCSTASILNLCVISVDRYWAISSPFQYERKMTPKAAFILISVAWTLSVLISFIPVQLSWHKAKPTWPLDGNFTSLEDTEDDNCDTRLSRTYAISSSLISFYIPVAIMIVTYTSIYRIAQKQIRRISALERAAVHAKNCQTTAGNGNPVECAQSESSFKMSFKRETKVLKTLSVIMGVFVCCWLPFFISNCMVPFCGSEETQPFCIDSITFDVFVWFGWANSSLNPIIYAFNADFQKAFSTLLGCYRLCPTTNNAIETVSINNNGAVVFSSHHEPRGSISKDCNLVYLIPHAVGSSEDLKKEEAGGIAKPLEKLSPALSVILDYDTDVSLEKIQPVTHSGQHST
row,Ki,Compound
1,1630 nM,N#C/N=C(\NCCCN1CCN(c2cccc(Cl)c2)CC1)c1ccncc1
2,> 10000 nM,N#C/N=C(\NCCCN1CCN(c2ccccn2)CC1)c1ccncc1
3,> 10000 nM,CCOc1ccccc1N1CCN(CCCN/C(=N\C#N)c2ccncc2)CC1
4,> 10000 nM,COc1ccccc1N1CCN(CCCN/C(=N\C#N)c2ccncc2)CC1
